System: MS2 coat protein
Experiment: apparent Kd, MS2 coat protein; higher = weaker binding; RNA-MaP array; FMN 200 µM where present
Outline: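 The apparent Kd comes from binding curves fitted cluster by cluster, filtered, and summarised as a median. Those curves followed SNAP-549-labelled MS2 coat protein from 0.7 or 1.5 nM, doubling to 3 µM, on Illumina sequencing-chip clusters where stalled E. coli RNA polymerase had transcribed the designs, without and then with constant ligand. The buffer was 100 mM Tris-HCl pH 7.5, 80 mM KCl, 4 mM MgCl2, BSA, DTT, yeast tRNA and Tween-20, and green signal was normalised to red-channel RNA signal and control-cluster median Fmax.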

[1] = designed as: OFF switch for flavin mononucleotide, no ligand
[2] = ligand present: flavin mononucleotide, designed as: OFF switch for flavin mononucleotide

Sequence | apparent Kd [1] | apparent Kd [2] | apparent Kd (designed as: ON switch for flavin mononucleotide, no ligand) | apparent Kd (ligand present: flavin mononucleotide, designed as: ON switch for flavin mononucleotide)
AUUAUAUAGUCAGGAUAUAGAAUAUUAUUUUAACAUGAGGAUCACCCAUGUAACCUUAUGUGUAGCUAGAAGGGACAUUUAUUA | 85.5 nM | 131 nM | – | –
UCACUUCGUGAGGAUAUGCAAGGACUAUGACUGGUAGAAGGCACGACAUGAGGAUCACCCAUGUCUGUGGGUCC | 17 nM | 18.3 nM | – | –
UUUUAACAUGAGGAUCACCCAUGUGAGGAUAUCGAAAUUUAUAUUAAUAUUAUUAAAUCGAGAAGGCACAUUUU | 102 nM | 97.4 nM | – | –
GUCAGCUCGUGAGGAUAUACAACACUGCUUCGGCAGUGUAAUAAGAUCACAUGAGGAUCACCCAUGUAGAAGGCACGAGCUGAU | 12 nM | 250 nM | – | –
AAUAACAGAGGAUAUACGAAAAUAAGCGGAAACGCAAAGGGACAUGAGGAUCACCCAUGUAGAAGGCUGGAUAA | 32.6 nM | 183 nM | – | –
UUAUGAGAGCAGGAUAUCUUAUAUUUUUAUUAAAGAGAAGGGCUCACAUGAGGAUCACCCAUGUGGUCCUAGAU | 55.9 nM | 598 nM | – | –
UUAAAUAGUGUGAGGAUAUGCUGGUCCUUGGAUCAGCAGAAGGCACAUGAGGAUCACCCAUGUAGUUAAUUUUA | 39.9 nM | 253 nM | – | –
GGAAAUCAUGUAGGAUAUGCAUGGCGAAGCUACGCAGAAGGACAUGAGGAUCACCCAUGUUCUAGCGUCUGAGUUCAGAUGCAA | 20.4 nM | 56.3 nM | – | –
GGAUAGGACAGAGGAUAUACGUGCUAGAGAUACUAGCAAAAUUUCCUCACAUGAGGAUCACCCAUGUAGAAGGGUGUCCUAUCG | 12.9 nM | 12.7 nM | – | –
CUGGGCCAGGAGAAGGGCUAGAGUGUGAUAUAUUUGCCCGCGAGCACAUGAGGAUCACCCAUGUAGCAGGAUAUCCAAGCCGGU | 8.38 nM | 15.8 nM | – | –
UUUAUGUGAGGAUAUACGAAUAGUAAGUAAGUAUUACAGACGUAGAAGGCACAUGAGGAUCACCCAUGUGAACC | 38.5 nM | 78 nM | – | –
UCAUAUAUACAAGGAUAUCAAUGAUUUAUAGAUCCUACAUGAGGAUCACCCAUGUUUUUAUAUUUUGAGAAGGUGUAGUGUCUU | – | – | 214 nM | 333 nM
AUAGCAACAUGAGGAUCACCCAUGUAGGAUAUCGCUAUUGUAAUCAUGAAACAUGAUUACAAUAGCGAGAAGGACAUAUGCUAC | 9.33 nM | 11 nM | – | –
AGCACGAAAGUGCAACGAUGUACGAGAAGGACAUGAGGAUCACCCAUGUAUGCAGUAACUGCUAUGUAGGAUAUCGUACAUCGA | 7.57 nM | 9.94 nM | – | –
CGUGCAAAUGUAGGAUAUGGUUAUCUAUGUCUAGUUACUAGACAUAGAUAACCAGAAGGACAUGAGGAUCACCCAUGUAGCACG | 6.7 nM | 21.6 nM | – | –
GUAAUUACGAGAGGAUAUUGACAUGAGGAUCACCCAUGUAUUUGGGAGUGUUCACUGAAUUCUUACGAGAAGGCUCGUAAAUAC | 213 nM | 214 nM | – | –
CUGCUCCGUGUAGGAUAUGCAUACUCCCACUAUGCAGAAGGACAUGAGGAUCACCCAUGUAUGUUAUUAUCACGUGUAGCGUAC | 28.7 nM | 72.9 nM | – | –
GGUGCGUAUGUGAGGAUAUGCUGGUCCUUGGAUCGGCAGAAGGCACAUGAGGAUCACCCAUGUGGUGUCGUACC | 339 nM | 24.4 nM | – | –
AACUAACAUGAGGAUCACCCAUGUCAGGAUAUGCAUCAAUCAAUCAAUCAAUCAAUCAGCAGAAGGGACACUAC | 16.8 nM | 19.4 nM | – | –
GGUCUUCAAGUCAGGAUAUCGUCUAAUCGAUCUAACGAGAAGGGACAUGAGGAUCACCCAUGUCGUCUCAUCAG | 19.1 nM | 28.5 nM | – | –
GAGCGAAAGCUCAAUGUCGAUAGCAGAAGGACAUGAAAAUACAUGAAAACAUGAGGAUCACCCAUGUAGGAUAUGCUAUCGACU | 8.75 nM | 89.4 nM | – | –

From the EternaBench riboswitch data
